Some results are limits rather than exact numbers.

By Ki is commonly meant a measure of affinity in units of concentration, obtained from inhibition or displacement. High values mean a looser hold on the target, low ones a stronger hold on the target.

A short description of data set [1]: Metabolic stability in human hepatic S9 fraction assessed as compound remaining at 10 uM after 120 mins. The conditions noted are these: s9, 2 h. The format is ADME, Liver. Put shortly:
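Human hepatic S9 (1 mg/ml) with 10 μM final compound in 50 mM potassium phosphate pH 7.4, 3 mM MgCl2, NADPH regenerating system (NADP 1 mM, glucose-6-phosphate 5 mM, G6PDH 1 unit/ml). Triplicates sampled at 0, 15, 30, 60, 120 min; stopped with 3 volumes acetonitrile; LC-MS/MS (MRM) against matrix standard curves; % parent remaining at 120 min.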

For data set [2], the target named is T1, Cannabinoid receptor 1 (Homo sapiens, UniProt P21554). The conditions noted are these: CHO-K1.
Data set [3] is described as follows: Drug uptake in Sprague-Dawley rat brain at 10 mg/kg, ip after 60 mins. Also noted: dose 10 mg/kg, route intraperitoneal. The conditions noted are these: read-out: Drug uptake. The format is ADME, organism-based. Put shortly: (§1)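 Male Sprague Dawley rats, 7–8 weeks old, given 10 mg/kg orally (corn oil) or ip (1:1:18 ethanol:cremophor:saline). Brain taken 1 hour post-dose; left lobe homogenized in 50:50 ethanol:water, protein-precipitated with acetonitrile plus reserpine internal standard, analysed by LC-MS/MS against standards in blank brain homogenate.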

Data set [4] in a line: Plasma concentration in Sprague-Dawley rat at 10 mg/kg, ip after 60 mins. The format is ADME, organism-based. Also noted: dose 10 mg/kg, route intraperitoneal. An outline of the steps:
(§2)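 Male Sprague Dawley rats, 7–8 weeks old, dosed 10 mg/kg orally (corn oil) or ip (1:1:18 ethanol:cremophor:saline). Plasma collected 1 hour post-dose, acetonitrile-precipitated with reserpine internal standard, supernatant diluted in 50:50 methanol:water, quantified by LC-MS/MS against standards in blank plasma.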

Data set [5] deals with Brain. Briefly: (§3) Drug uptake in Sprague-Dawley rat brain at 10 mg/kg, po after 60 mins. The class given is ADME, organism-based. More on the design: dose 10 mg/kg, route oral. The conditions noted are these: in vivo, 1 h, BLD = below limit of detection. An outline of the steps:
as §1

Data set [6] deals with Plasma. Kind of data set: Metabolic stability in human plasma assessed as compound remaining at 10 uM preincubated for 5 mins measured after 60 mins. The format is ADME, cell-free. The conditions noted are these: 1 h. An outline of the steps: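 Human plasma, 1 ml per sample at 37°C, 5 min pre-incubation, then compound at 10 μM final, sampled at 0, 30 and 60 min. Reactions stopped with acetonitrile; LC-MS/MS (MRM) quantitation with standards in blank matrix; % parent remaining at 60 min.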

For data set [7], the system named is MDCK. Kind of data set: Permeability from apical to basal side of MDCK cells expressing human mdr1 gene. The class given is ADME, cell-based, Canis lupus familiaris. The conditions noted are these: dog. Put shortly:
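MDCK-mdr1 cells grown 4 days to confluence on Transwell-type filters in DMEM/F12 with 10% FBS and antibiotics. Compound added apically at 3.16 μM in HBSS with 25 mM D-glucose, HEPES-buffered to pH 7.4; 1 hr at 37°C. Apical and basal samples collected and analysed by LC-MS/MS (MRM).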

For data set [8], the system named is Nucleic Acid. Kind of data set: Ratio of drug level in brain to plasma in Sprague-Dawley rat at 10 mg/kg, ip after 60 mins. Also noted: dose 10 mg/kg, route intraperitoneal. The format is ADME, organism-based. The conditions noted are these: 1 h. An outline of the steps:
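Male Sprague Dawley rats, 7–8 weeks, given 10 mg/kg ip in 1:1:18 ethanol:cremophor:saline; plasma and brain taken at 1 h. Plasma and left-lobe brain homogenate (50:50 ethanol:water) protein-precipitated with acetonitrile, reserpine internal standard; LC-MS/MS MRM vs standards in blank matrices; brain:plasma concentration ratio.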

The nature of data set [9]: Plasma concentration in Sprague-Dawley rat at 10 mg/kg, po after 60 mins. The class given is ADME, organism-based. More on the design: dose 10 mg/kg, route oral. Put shortly:
as §2

The species entered for data set [10] is Homo sapiens. Briefly: Selectivity ratio of Ki for CB2 receptor to Ki for human CB1 receptor.
The target in data set [11] is Cannabinoid receptor 2 (Homo sapiens, UniProt P34972). Briefly: Displacement of [3H]CP55940 from CB2 receptor expressed in CHO-K1 cells. The class given is cell-based.
Data set [12] is described as follows: (§4) Plasma concentration in Sprague-Dawley rat at 10 mg/kg, po after 30 mins. More on the design: dose 10 mg/kg, route oral. The conditions noted are these: Sprague-Dawley, plasma. The class given is ADME, organism-based. Put shortly: (§5)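 Orally dosed male Sprague Dawley rats (7–8 weeks; 10 mg/kg in corn oil) sampled by tail vein at 30 minutes. Plasma acetonitrile-precipitated with reserpine internal standard; supernatant injected undiluted for LC-MS/MS, with standards in blank plasma.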

The nature of data set [13]: as §3. The format is ADME, organism-based. More on the design: dose 10 mg/kg, route oral. The conditions noted are these: Sprague-Dawley, brain, read-out: Drug uptake. An outline of the steps:
as §1

Data set [14] deals with Nucleic Acid. Briefly: Ratio of drug level in brain to plasma in Sprague-Dawley rat at 10 mg/kg, po after 60 mins. The class given is ADME, organism-based. More on the design: dose 10 mg/kg, route oral. The conditions noted are these: 1 h. Put shortly: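 Male Sprague Dawley rats, 7–8 weeks, dosed orally at 10 mg/kg in corn oil; plasma and brain collected 1 h post-dose (tail-vein blood also at 30 min). Acetonitrile precipitation with reserpine internal standard, brain left lobe homogenized in 50:50 ethanol:water; LC-MS/MS MRM with blank-matrix standards; brain:plasma concentration ratio.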

For data set [15], the target named is T1, Cannabinoid receptor 1. Kind of data set: biochemical. The format is cell-based, CHO-K1.
Data set [16] has as its system Plasma. The description is as §4. The class given is ADME, organism-based. More on the design: dose 10 mg/kg, route oral. The conditions noted are these: in vivo, 0.5 h, BLD = below limit of detection. An outline of the steps: as §5
For data set [17], the target named is T1, Cannabinoid receptor 1. Briefly: biochemical.
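Wherever Ke is given: antagonism measured as blockade of CP55940-evoked intracellular Ca2+ rise, read fluorometrically, in cells additionally carrying Galphaq16.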

Sequence of Cannabinoid receptor 2 (P34972 whole entry): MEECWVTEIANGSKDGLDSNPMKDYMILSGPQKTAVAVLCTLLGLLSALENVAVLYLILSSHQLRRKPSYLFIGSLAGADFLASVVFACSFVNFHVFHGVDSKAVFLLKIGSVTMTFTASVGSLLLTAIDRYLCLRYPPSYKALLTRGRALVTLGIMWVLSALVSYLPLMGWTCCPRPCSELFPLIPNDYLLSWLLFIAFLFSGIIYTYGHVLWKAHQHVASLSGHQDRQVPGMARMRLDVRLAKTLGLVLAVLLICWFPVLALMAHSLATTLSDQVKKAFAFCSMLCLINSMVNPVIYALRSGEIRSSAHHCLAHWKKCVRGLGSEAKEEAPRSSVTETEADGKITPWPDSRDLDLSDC
T1 sequence (P21554 whole entry): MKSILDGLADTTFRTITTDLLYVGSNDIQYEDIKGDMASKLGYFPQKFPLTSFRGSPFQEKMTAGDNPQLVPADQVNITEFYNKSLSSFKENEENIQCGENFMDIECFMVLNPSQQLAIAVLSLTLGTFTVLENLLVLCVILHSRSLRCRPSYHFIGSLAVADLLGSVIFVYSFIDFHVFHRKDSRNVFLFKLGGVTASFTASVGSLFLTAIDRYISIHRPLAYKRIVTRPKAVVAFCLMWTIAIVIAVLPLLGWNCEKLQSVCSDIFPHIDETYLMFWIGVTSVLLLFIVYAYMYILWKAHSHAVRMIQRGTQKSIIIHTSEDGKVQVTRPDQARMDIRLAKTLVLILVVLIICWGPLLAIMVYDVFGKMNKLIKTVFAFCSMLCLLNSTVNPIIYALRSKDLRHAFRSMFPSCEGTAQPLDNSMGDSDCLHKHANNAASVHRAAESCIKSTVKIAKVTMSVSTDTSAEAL

As for `Cc1c(C(=O)N2CCC(NC(=O)NC(C)(C)C)(c3ccccc3)CC2)nn(-c2ccc(Cl)cc2Cl)c1-c1ccc(Cl)cc1`, the Stability in [1] is recorded as 88%; in data set [6], greater than 90%. The compound also showed a Ke in [2] of 2.4 nM. Further, the concentration at 1 h in data set [3] turned out to be 12.4 ng/mL; in data set [4], 386 ng/mL; in data set [9], 10.3 ng/mL. Also, the Drug uptake entry in data set [5] was “BLD”. The compound also came in with a permeability in data set [7] of less than 1%. Besides, the BPR in data set [8] amounted to 0.032. Moreover, the Ratio Ki in [10] is 425. The compound also gave a Ki in data set [11] of 20 µM. Besides, the concentration at 0.5 h in data set [12] worked out at 3.72 ng/mL.

In the case of `Cc1c(C(=O)NC2CCN(C(=O)NC(C)(C)C)CC2)nn(-c2ccc(Cl)cc2Cl)c1-c1ccc(Cl)cc1`, in data set [2], the Ke came out at 78 nM. Besides, the concentration at 1 h in [3] came to 25.5 ng/mL; in [4], 67.4 ng/mL; in data set [13] it was 4.46 ng/mL; in data set [9] it was 28 ng/mL. In addition, the Stability in data set [6] is given as 71%. The permeability in data set [7] is given as less than 1%. The BPR in data set [8] was found to be 0.379; in data set [14], 0.16. Also, in data set [10], the Ratio Ki is 228. The Ki in data set [11] is 3.35 µM; in data set [15], 0.0147 µM. For the same compound, the concentration at 0.5 h in [12] is 5.08 ng/mL.

On to `Cc1c(C(=O)N2CCC(NC(=O)NCc3ccccc3)(c3ccccc3)CC2)nn(-c2ccc(Cl)cc2Cl)c1-c1ccc(Cl)cc1`, for which the Stability in data set [1] turned out to be 18%; in data set [6] it was 82%. In data set [2], this compound returned a Ke of 2.1 nM. In addition, the permeability in data set [7] was less than 1%. For the same compound, the Ratio Ki in data set [10] amounted to 398. For the same compound, the Ki in [11] is 17.1 µM; in [15], 0.043 µM.

`Cc1c(C(=O)NC2CCN(C(=O)OC(C)(C)C)CC2)nn(-c2ccc(Cl)cc2Cl)c1-c1ccc(Cl)cc1`: the Stability in data set [1] and in data set [6] was greater than 90% in each case. The compound further yielded a Ke in [2] of 4.7 nM. The concentration at 1 h in data set [3] came to 4.2 ng/mL; in data set [4], 197 ng/mL; in data set [9], 13.2 ng/mL. For the same compound, the Drug uptake entry in data set [5] is on record as “BLD”. For the same compound, the permeability in data set [7] is given as less than 1%. Also, in data set [8], the BPR is 0.0214. Further, the Ratio Ki in data set [10] worked out at 878. The Ki in [11] turned out to be 2.51 µM; in [15], 0.0029 µM. The Cp entry in data set [16] was “BLD”.

Regarding `Cc1c(C(=O)N2CCC(C(N)=O)(c3ccccc3)CC2)nn(-c2ccc(Cl)cc2Cl)c1-c1ccc(Cl)cc1`, in [2], the Ke stood at 0.4 nM. The compound further came in with a Ki in data set [17] of 0.0004 µM. Moreover, the permeability in data set [7] is listed as 8%. Further, in [10], the Ratio Ki was found to be 1600.

The record behind these values is ChEMBL document CHEMBL2029271, “Design and synthesis of cannabinoid receptor 1 antagonists for peripheral selectivity” (J Med Chem, 2012).
